Measurements: ChEMBL document CHEMBL1275561, “In vitro activities of doripenem, a new broad-spectrum carbapenem, against recently collected clinical anaerobic isolates, with emphasis on the Bacteroides fragilis group” (2008)

Key:
Type in all cases: functional
[1] = test system: Parabacteroides distasonis; assay: Antimicrobial activity against Bacteroides distasonis by agar dilution method
Procedure, shortened: (§1)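 CLSI agar dilution on enriched brucella agar (5% lysed defibrinated sheep blood, 1 μg/ml vitamin K1), with drug plates made on the test day. Log-phase cells were adjusted to 0.5 McFarland, and about 10^5 CFU/spot was delivered by Steers replicator. Plates were incubated anaerobically at 37°C for 48 h. MIC was the lowest concentration giving a marked growth change versus the control plate. Controls were B. fragilis ATCC 25285 and B. thetaiotaomicron ATCC 29741.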

[2] = test system: Bacteroides caccae; assay: Antimicrobial activity against Bacteroides caccae assessed as resistant isolates by agar dilution method
Procedure, shortened: (§2)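 CLSI agar dilution on enriched brucella agar (5% lysed defibrinated sheep blood, 1 μg/ml vitamin K1), plates made on test day. Log-phase inocula adjusted to 0.5 McFarland; about 10^5 CFU/spot by Steers replicator. Incubated anaerobically at 37°C for 48 h. MIC was the lowest concentration giving a marked change in growth versus the drug-free control plate. Resistance rates used CLSI anaerobe breakpoints. Controls were B. fragilis ATCC 25285 and B. thetaiotaomicron ATCC 29741.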

[3] = test system: Bacteroides caccae; assay: Antimicrobial activity against Bacteroides caccae by agar dilution method; procedure, shortened: as §1
[4] = test system: Parabacteroides distasonis; assay: Antimicrobial activity against Bacteroides distasonis assessed as resistant isolates by agar dilution method; procedure, shortened: as §2
[5] = test system: Bacteroides fragilis; assay: Antimicrobial activity against Bacteroides fragilis by agar dilution method; procedure, shortened: as §1
[6] = test system: Bacteroides fragilis; assay: Antimicrobial activity against Bacteroides fragilis assessed as resistant isolates by agar dilution method; procedure, shortened: as §2
[7] = test system: Bacteroides ovatus; assay: Antimicrobial activity against Bacteroides ovatus by agar dilution method; procedure, shortened: as §1
[8] = test system: Bacteroides ovatus; assay: Antimicrobial activity against Bacteroides ovatus assessed as resistant isolates by agar dilution method; procedure, shortened: as §2
[9] = test system: Bacteroides thetaiotaomicron; assay: Antimicrobial activity against Bacteroides thetaiotaomicron by agar dilution method; procedure, shortened: as §1
[10] = test system: Bacteroides thetaiotaomicron; assay: Antimicrobial activity against Bacteroides thetaiotaomicron assessed as resistant isolates by agar dilution method; procedure, shortened: as §2
[11] = test system: Bacteroides uniformis; assay: Antimicrobial activity against Bacteroides uniformis by agar dilution method; procedure, shortened: as §1
[12] = test system: Bacteroides uniformis; assay: Antimicrobial activity against Bacteroides uniformis assessed as resistant isolates by agar dilution method; procedure, shortened: as §2
[13] = test system: Phocaeicola vulgatus; assay: Antimicrobial activity against Bacteroides vulgatus by agar dilution method; procedure, shortened: as §1
[14] = test system: Phocaeicola vulgatus; assay: Antimicrobial activity against Bacteroides vulgatus assessed as resistant isolates by agar dilution method; procedure, shortened: as §2
[15] = test system: Bacteroides eggerthii; assay: Antimicrobial activity against Bacteroides eggerthii by agar dilution method; procedure, shortened: as §1
[16] = test system: Bacteroides eggerthii; assay: Antimicrobial activity against Bacteroides eggerthii assessed as resistant isolates by agar dilution method; procedure, shortened: as §2
[17] = test system: Parabacteroides merdae; assay: Antimicrobial activity against Bacteroides merdae by agar dilution method; procedure, shortened: as §1
[18] = test system: Parabacteroides merdae; assay: Antimicrobial activity against Bacteroides merdae assessed as resistant isolates by agar dilution method; procedure, shortened: as §2
[19] = test system: Bacteroides nordii; assay: Antimicrobial activity against Bacteroides nordii by agar dilution method; procedure, shortened: as §1
[20] = test system: Bacteroides nordii; assay: Antimicrobial activity against Bacteroides nordii assessed as resistant isolates by agar dilution method; procedure, shortened: as §2
[21] = test system: Finegoldia magna; assay: Antimicrobial activity against Finegoldia magna assessed as resistant isolates by agar dilution method
Procedure, shortened: (§3)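 Agar dilution following CLSI on brucella agar with 5% lysed defibrinated sheep blood and 1 μg/ml vitamin K1, plates made on test day. Log-phase cells at 0.5 McFarland, about 10^5 CFU/spot by Steers replicator, 48 h anaerobic at 37°C. MIC read as the lowest concentration causing a marked growth change versus control. Resistance counted by CLSI anaerobe breakpoints. Eubacterium lentum ATCC 43055 served as control.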

[22] = test system: Peptoniphilus asaccharolyticus; assay: Antimicrobial activity against Peptoniphilus asaccharolyticus assessed as resistant isolates by agar dilution method; conditions: pooled result: one value given for 4 cell lines, strains, targets or settings; procedure, shortened: as §3
[23] = test system: Anaerococcus prevotii; assay: Antimicrobial activity against Anaerococcus prevotii by agar dilution method
Procedure, shortened: (§4)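 Gram-positive anaerobes were tested by CLSI agar dilution on brucella agar enriched with 5% lysed defibrinated sheep blood and 1 μg/ml vitamin K1. Inoculum was log-phase growth at 0.5 McFarland, about 10^5 CFU/spot by replicator. Incubation was anaerobic, 37°C, 48 h. MIC was the lowest concentration with a marked growth change versus the drug-free plate. Eubacterium lentum ATCC 43055 was the control, and tests were repeated if it fell outside the CLSI range.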

[24] = test system: Peptostreptococcus sp.; assay: Antimicrobial activity against Peptostreptococcus sp. by agar dilution method
Procedure, shortened: (§5)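 Log-phase isolates were adjusted to 0.5 McFarland, and about 10^5 CFU/spot was delivered by Steers replicator. Plates were incubated anaerobically at 37°C for 48 h. MIC was the lowest concentration giving a marked growth change versus the control plate. Eubacterium lentum ATCC 43055 was the QC strain, with repeats when out of range.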

[25] = test system: Cutibacterium acnes; assay: Antimicrobial activity against Propionibacterium acnes by agar dilution method; procedure, shortened: as §5
[26] = test system: Cutibacterium acnes; assay: Antimicrobial activity against Propionibacterium acnes assessed as resistant isolates by agar dilution method; procedure, shortened: as §3
[27] = test system: Propionibacterium; assay: Antimicrobial activity against Propionibacterium sp. by agar dilution method; procedure, shortened: as §5
[28] = test system: Propionibacterium; assay: Antimicrobial activity against Propionibacterium sp. assessed as resistant isolates by agar dilution method; procedure, shortened: as §3
[29] = test system: Clostridioides difficile; assay: Antimicrobial activity against Clostridium difficile by agar dilution method
[30] = test system: Clostridium perfringens; assay: Antimicrobial activity against Clostridium perfringens by agar dilution method
[31] = test system: [Clostridium] innocuum; assay: Antimicrobial activity against Clostridium innocuum by agar dilution method
[32] = test system: [Clostridium] innocuum; assay: Antimicrobial activity against Clostridium innocuum assessed as resistant isolates by agar dilution method; conditions: pooled result: one value given for 4 cell lines, strains, targets or settings
[33] = test system: Clostridium paraputrificum; assay: Antimicrobial activity against Clostridium paraputrificum by agar dilution method
[34] = test system: Clostridium subterminale; assay: Antimicrobial activity against Clostridium subterminale by agar dilution method
[35] = test system: Clostridium tertium; assay: Antimicrobial activity against Clostridium tertium by agar dilution method
[36] = test system: Finegoldia magna; assay: Antimicrobial activity against Finegoldia magna by agar dilution method; procedure, shortened: as §4
[37] = test system: Peptoniphilus asaccharolyticus; assay: Antimicrobial activity against Peptoniphilus asaccharolyticus by agar dilution method; procedure, shortened: as §4
[38] = test system: Parvimonas micra; assay: Antimicrobial activity against Micromonas micros by agar dilution method; procedure, shortened: as §4

COc1c(N2C[C@@H]3CCCN[C@@H]3C2)c(F)cc2c(=O)c(C(=O)O)cn(C3CC3)c12 [MOXIFLOXACIN]
32 µg/mL: MIC90 [7] | MIC90 [9]
4 µg/mL: MIC50 [3] | MIC50 [9] | MIC50 [11]
64 µg/mL: MIC90 [11] | MIC90 [13]
16 µg/mL: MIC90 [1] | MIC90 [3] | MIC90 [15] | MIC90 [17] | MIC90 [19] | MIC90 [23] | MIC90 [24]
50%: Activity [2]
29.3%: Activity [6]
14.3%: Activity [12]
14.8%: Activity [22]
0%: Activity [26] | Activity [28]
53.3%: Activity [4]
30.8%: Activity [10]
0.5 µg/mL: MIC50 [23] | MIC50 [24] | MIC90 [25] | MIC90 [27]
8 µg/mL: MIC50 [1] | MIC90 [5] | MIC50 [13]
48.4%: Activity [14]
0.25 µg/mL: MIC50 [25] | MIC [27] | MIC50 [27]
40%: Activity [8] | Activity [16] | Activity [18] | Activity [20] | Activity [21]
1 µg/mL: MIC50 [5]
2 µg/mL: MIC50 [7] | MIC50 [15] | MIC50 [17] | MIC50 [19]

CN[C@H](CC(C)C)C(=O)N[C@H]1C(=O)N[C@@H](CC(N)=O)C(=O)N[C@H]2C(=O)N[C@H]3C(=O)N[C@H](C(=O)N[C@H](C(=O)O)c4cc(O)cc(O)c4-c4cc3ccc4O)[C@H](O)c3ccc(c(Cl)c3)Oc3cc2cc(c3O[C@@H]2O[C@H](CO)[C@@H](O)[C@H](O)[C@H]2O[C@H]2C[C@](C)(N)[C@H](O)[C@H](C)O2)Oc2ccc(cc2Cl)[C@H]1O [VANCOMYCIN]
8 µg/mL: MIC50 [31] | MIC50 [33] | MIC50 [34] | MIC50 [35]
2.4%: Activity [22]
16 µg/mL: MIC90 [31] | MIC90 [33] | MIC90 [34] | MIC90 [35]
0%: Activity [32] | Activity [21] | Activity [26] | Activity [28]
2 µg/mL: MIC90 [30] | MIC90 [37] | MIC90 [38] | MIC90 [23] | MIC90 [24]
1 µg/mL: MIC [29] | MIC [30] | MIC50 [30] | MIC50 [36] | MIC90 [36] | MIC50 [37] | MIC50 [38] | MIC50 [23] | MIC50 [24] | MIC [25] | MIC50 [25] | MIC90 [25] | MIC [27] | MIC50 [27] | MIC90 [27]
